One data set has as its system Prostate cancer organoid. The data set is described as follows: Antitumor activity against patient derived Prostate cancer PDX organoid assessed as reduction in organoid growth measured after 2 weeks. The data set is classed as functional, tissue-based. The settings on record: Homo sapiens. The essentials:
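Single cells from prostate cancer PDX tumors (collagenase I/III digest); 20000 cells embedded in collagen gel and cultured overnight, then treated or vehicle for 14 days with at least 5 wells per dose. Organoids imaged and counted on day 14; groups compared by Student t test.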

Data set [1] has as its target T1, Prostaglandin G/H synthase 2 (Homo sapiens, UniProt P35354).
T1 sequence (P35354 whole entry): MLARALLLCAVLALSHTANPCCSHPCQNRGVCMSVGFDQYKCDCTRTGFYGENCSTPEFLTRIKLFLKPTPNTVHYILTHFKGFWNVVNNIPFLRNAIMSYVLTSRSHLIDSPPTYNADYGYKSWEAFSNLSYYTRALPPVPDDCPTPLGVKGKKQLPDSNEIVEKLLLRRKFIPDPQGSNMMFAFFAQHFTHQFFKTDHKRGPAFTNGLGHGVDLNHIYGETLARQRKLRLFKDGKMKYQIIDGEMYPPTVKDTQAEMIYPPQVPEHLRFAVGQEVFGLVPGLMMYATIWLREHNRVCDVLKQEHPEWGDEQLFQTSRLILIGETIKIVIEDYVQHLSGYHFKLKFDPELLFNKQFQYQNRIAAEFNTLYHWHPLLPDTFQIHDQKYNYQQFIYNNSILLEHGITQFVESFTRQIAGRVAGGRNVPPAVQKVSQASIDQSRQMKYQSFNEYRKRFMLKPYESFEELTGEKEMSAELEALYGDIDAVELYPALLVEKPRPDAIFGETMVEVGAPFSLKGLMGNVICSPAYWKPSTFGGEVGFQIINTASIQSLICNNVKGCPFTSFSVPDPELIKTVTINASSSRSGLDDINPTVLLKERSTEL
The data set is described as follows: Inhibition of COX2 (unknown origin). The data set is classed as toxicity. In short, it runs like this: (§1)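 Tested in a commercial off-target safety screening panel of 78 targets. Values reported as RC50, taken as IC50 except for agonist mode, where RC50 is EC50.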

Data set [2] can be described thus: Stability in CD-1 mouse plasma at 37.7 micromol/kg,ip administration measured after 22 hrs by LC-MS/MS analysis. The settings on record: at 37.7 µmol/kg. The data set is classed as ADME, cell-free. The essentials: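 Female CD-1 mice (n=3) dosed i.p. at 37.7 μmol/kg (equimolar across compounds). Blood (20 μL) drawn at 0.25, 5 and 22 h and processed to plasma. Drug levels quantified by LC-MS/MS.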

Another data set deals with MDA-PCa-118b. The data set is described as follows: Antitumor activity against patient derived MDA-PCa-118b cells xenografted in SCID mouse assessed as reduction in tumor burden in femur at 10 mg/kg,ip administration measured after 4 weeks by hematoxylin and eosin staining based analysis. The data set is classed as functional, organism-based. As to conditions: Homo sapiens. The essentials:
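AR-PDX 118b cells (1×10^5) injected via intra-femoral artery in male SCID mice (8–9 weeks). After 2 weeks, 10 mg/kg/day ip or vehicle for 4 weeks (n = 9/group). X-ray imaging every two weeks. At the end, femurs CT-scanned (5 per group) with 3D-reconstruction tumor size, and H&E histology used for tumor/femur area ratio.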

Data set [3] in a line: Antitumor activity against human Panc-1-Luc cells orthotopically xenografted in SCID mouse assessed as reduction in tumor weight at 10 mg/kg,ip administration once daily for 63 days by weighing harvested tumors. The settings on record: time 63 day.
Data set [4] in a line: Cytotoxicity against CD-1 mouse Primary hepatocyte assessed as inhibition of cell growth incubated for 72 hrs by MTT assay. The data set is classed as toxicity, cell-based. The settings on record: primary hepatocytes.
The subject of data set [5] is MDA-MB-468. The data set can be described thus: Cytotoxicity against human MDA-MB-468 cells assessed as change in gene expression observed after 12 hrs by RNA-seq assay.
In data set [6] the target is Nuclear receptor coactivator 3 (Homo sapiens) (UniProt Q9Y6Q9). The data set can be described thus: Inhibition of recombinant His-tagged SRC-3 (unknown origin) expressed in baculovirus assessed as reduction in recruitment of SRC-3 in ER complex at 0.15 uM incubated for 30 mins by pull-down based western blotting analysis. In short, it runs like this:
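Purified baculovirus-expressed His-SRC-3-flag (0.1 μg) preincubated with compound or vehicle for 30 min on ice. Then 0.1 μg recombinant ERα and His-p300 plus ERE-containing DNA oligo and 1 μM 17β-estradiol added, 1 h on ice. ER complexes immunoprecipitated with anti-ERα antibody; SRC-3 and p300 detected by western blot.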

Data set [7] can be described thus: Clearance in CD-1 mouse at 1 mg/kg,iv administration measured upto 48 hrs by LC-MS/MS analysis. The settings on record: in vivo. The data set is classed as ADME, organism-based. The essentials: (§2)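 Single intravenous bolus in ICR male mice (n = 3, 6 weeks); dosing solution 0.5 mg/mL in 20% DMSO, 16% PEG, 4% dextrose in PBS. Tail-vein blood (10 μL) taken at 2, 5, 15, 30 min and 1, 2, 4, 8, 24, 48 h. Plasma quantified by LC-MS/MS against a 0.5–1000 ng/mL calibration; parameters from non-compartmental analysis.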

Data set [8] is described as follows: AUC (0 to t) in CD-1 mouse at 1 mg/kg,iv administration measured upto 48 hrs by LC-MS/MS analysis. In kind it is ADME, organism-based. As to conditions: in vivo. The essentials: as §2
Data set [9] deals with T2, Endothelin-1 receptor (Homo sapiens, UniProt P25101).
T2 sequence (P25101 whole entry): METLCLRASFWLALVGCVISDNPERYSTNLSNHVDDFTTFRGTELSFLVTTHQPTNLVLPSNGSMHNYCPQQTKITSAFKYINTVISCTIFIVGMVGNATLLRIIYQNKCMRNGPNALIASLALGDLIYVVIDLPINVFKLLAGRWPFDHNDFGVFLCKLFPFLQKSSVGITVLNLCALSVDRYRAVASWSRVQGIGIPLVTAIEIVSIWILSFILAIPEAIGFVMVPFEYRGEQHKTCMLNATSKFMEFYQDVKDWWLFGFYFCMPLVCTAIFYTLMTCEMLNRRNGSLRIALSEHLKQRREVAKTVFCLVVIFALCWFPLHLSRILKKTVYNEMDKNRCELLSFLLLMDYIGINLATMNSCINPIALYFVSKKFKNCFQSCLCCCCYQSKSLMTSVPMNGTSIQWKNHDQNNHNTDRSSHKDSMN
The data set is described as follows: Antagonist activity at EDNRA (unknown origin) by calcium flux assay. The data set is classed as toxicity. In short, it runs like this: as §1

Data set [10] can be described thus: Cmax in CD-1 mouse at 1 mg/kg,iv administration measured upto 48 hrs by LC-MS/MS analysis. In kind it is ADME, organism-based. As to conditions: in vivo. The essentials: as §2
The target in data set [11] is T2, Endothelin-1 receptor. The data set can be described thus: Agonist activity at EDNRA (unknown origin) by calcium flux assay. In kind it is toxicity. The essentials: as §1
Data set [12] has as its system MDA-MB-468. The data set is described as follows: Cytotoxicity against human MDA-MB-468 cells assessed as inhibition of cell growth preincubated for 3 to 6 hrs followed by compound washout and incubated for 72 hrs by MTT assay. In kind it is functional, cell-based. As to conditions: time 3-6 hrs. In short, it runs like this: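 MDA-MB-468 cells (RPMI 1640, 5% FBS) exposed to compound for varying durations, washed with PBS, then kept in culture to a total of 72 h. Viability read by MTT; EC50 and EC90 determined at each exposure time.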

In a further data set the test system is MCF7. The data set is described as follows: Cytotoxicity against human MCF7 cells assessed as inhibition of cell growth incubated for 72 hrs by MTT assay. The data set is classed as functional, cell-based. The settings on record: MCF7, 72 h.

Active and inactive are the calls of the source. The calls are words filed in the database; no cut-off is given here.

Nuclear receptor coactivator 3 (Homo sapiens), sequence (Q9Y6Q9 2-1424 limits assumed): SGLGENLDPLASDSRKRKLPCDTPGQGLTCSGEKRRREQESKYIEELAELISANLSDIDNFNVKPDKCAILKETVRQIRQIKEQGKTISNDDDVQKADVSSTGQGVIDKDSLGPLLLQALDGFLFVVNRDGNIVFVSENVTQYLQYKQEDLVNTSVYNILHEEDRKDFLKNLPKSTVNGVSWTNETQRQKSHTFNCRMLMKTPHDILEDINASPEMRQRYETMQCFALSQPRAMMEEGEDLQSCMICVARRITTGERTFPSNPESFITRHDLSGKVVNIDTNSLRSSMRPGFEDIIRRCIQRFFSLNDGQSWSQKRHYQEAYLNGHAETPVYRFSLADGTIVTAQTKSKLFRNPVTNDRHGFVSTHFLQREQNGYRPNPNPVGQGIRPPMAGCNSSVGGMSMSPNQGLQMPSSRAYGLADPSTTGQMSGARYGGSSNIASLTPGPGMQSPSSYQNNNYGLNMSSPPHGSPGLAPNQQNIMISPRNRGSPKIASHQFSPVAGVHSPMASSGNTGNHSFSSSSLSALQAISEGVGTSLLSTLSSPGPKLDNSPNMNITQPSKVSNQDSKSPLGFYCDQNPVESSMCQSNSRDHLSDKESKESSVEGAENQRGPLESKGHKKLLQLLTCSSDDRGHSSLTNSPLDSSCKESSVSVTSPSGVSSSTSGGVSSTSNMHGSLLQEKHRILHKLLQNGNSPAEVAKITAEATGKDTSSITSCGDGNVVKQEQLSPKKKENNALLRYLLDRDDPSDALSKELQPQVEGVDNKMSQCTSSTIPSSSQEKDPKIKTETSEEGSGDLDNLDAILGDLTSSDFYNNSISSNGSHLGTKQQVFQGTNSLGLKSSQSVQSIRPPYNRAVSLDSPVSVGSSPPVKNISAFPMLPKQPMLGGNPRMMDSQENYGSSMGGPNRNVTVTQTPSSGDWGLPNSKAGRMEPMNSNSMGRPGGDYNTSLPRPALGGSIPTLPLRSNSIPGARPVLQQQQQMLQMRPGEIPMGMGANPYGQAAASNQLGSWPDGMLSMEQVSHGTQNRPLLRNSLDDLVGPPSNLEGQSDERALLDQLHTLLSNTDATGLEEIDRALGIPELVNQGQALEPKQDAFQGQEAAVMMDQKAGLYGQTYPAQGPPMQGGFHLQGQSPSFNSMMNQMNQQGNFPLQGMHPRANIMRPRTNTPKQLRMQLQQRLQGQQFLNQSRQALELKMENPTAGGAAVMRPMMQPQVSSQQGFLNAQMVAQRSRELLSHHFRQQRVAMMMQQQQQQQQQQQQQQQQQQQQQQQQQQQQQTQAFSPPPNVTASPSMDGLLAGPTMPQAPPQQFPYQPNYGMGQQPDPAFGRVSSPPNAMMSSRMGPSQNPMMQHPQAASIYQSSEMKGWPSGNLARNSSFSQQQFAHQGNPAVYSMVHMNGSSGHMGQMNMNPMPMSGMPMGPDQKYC

Take `C/C(=N\N=c1/[nH]c2cc(F)c(F)cc2n1C)c1ccc(F)cn1`: the outcome with Prostate cancer organoid, in the data set with MDA-PCa-118b, in the data set with MDA-MB-468 [5] and in the data set with MDA-MB-468 [12] was Active. For the same compound, the IC50 amounted to 3 µM in data set [1], 4 µM on Endothelin-1 receptor [9] and 0.0034 µM in the data set with MCF7. In data set [2], the Stability result is on record as “Stable”. For the same compound, the Activity in [3] was determined as 0.22 g. The IC50 at 72 h in [4] is over 1 µM. For the same compound, in data set [6], the inhibition entry is “Active”. Moreover, the clearance in [7] was 22 mL/min/kg. Also, in [8], the AUCt was 737 ng·h/mL. In [10], this compound came in with a Cmax of 1066 ng/mL. In addition, the half-maximal effective concentration (EC50) on Endothelin-1 receptor [11] worked out at 6.4 µM.

Values taken from ChEMBL document CHEMBL5543124, “Lead Compound Development of SRC-3 Inhibitors with Improved Pharmacokinetic Properties and Anticancer Efficacy” (J Med Chem, 2024).
